ChEMBL document CHEMBL1138195, “Highly chiral muscarinic ligands: the discovery of (2S,2'R,3'S,5'R)-1-methyl-2-(2-methyl-1,3-oxathiolan-5-yl)pyrrolidine 3-sulfoxide methyl iodide, a potent, functionally selective, M2 partial agonist” (J Med Chem, 2006)

Key:
[1] = biological target: T1, Muscarinic acetylcholine receptor M2 (Homo sapiens) (UniProt P08172); assay: Antagonist affinity at muscarinic M2 receptor in guinea pig atrium; assay type: functional, tissue-based; details: Cavia porcellus; Cardiac atrium; target entry is the homologue from another species
T1 sequence (whole entry): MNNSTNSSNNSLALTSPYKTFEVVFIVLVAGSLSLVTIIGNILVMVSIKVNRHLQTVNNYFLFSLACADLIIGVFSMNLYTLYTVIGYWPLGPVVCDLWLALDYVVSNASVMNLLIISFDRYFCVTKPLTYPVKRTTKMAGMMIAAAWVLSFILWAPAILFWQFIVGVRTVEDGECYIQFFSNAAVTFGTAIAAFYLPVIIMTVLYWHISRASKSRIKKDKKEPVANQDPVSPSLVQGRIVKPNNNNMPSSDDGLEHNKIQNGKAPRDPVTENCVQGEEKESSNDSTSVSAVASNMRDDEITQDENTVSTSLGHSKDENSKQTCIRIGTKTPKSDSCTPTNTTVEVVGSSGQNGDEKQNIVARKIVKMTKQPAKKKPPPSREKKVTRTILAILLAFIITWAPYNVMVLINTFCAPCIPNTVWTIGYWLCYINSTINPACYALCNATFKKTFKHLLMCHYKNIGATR
Procedure, shortened: (§1)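 Guinea pig left atria in PSS at 30 °C, paced by square-wave pulses (1 ms, 1 Hz, 5-10 V). Inotropic force recorded isometrically after 2 h equilibration, with cumulative dose-response curves to arecaidine propargyl ester as reference. Antagonists incubated 60 min after a 30 min wash, then the curve was repeated. Values given as pD2 with intrinsic activity, or as pKb.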

[2] = biological target: Muscarinic acetylcholine receptor M3 (Cavia porcellus) (UniProt Q8VH26); assay: Antagonist affinity at muscarinic M3 receptor in guinea pig ileum; assay type: functional, tissue-based
Chain of Muscarinic acetylcholine receptor M3 (Cavia porcellus) (Q8VH26 1-587): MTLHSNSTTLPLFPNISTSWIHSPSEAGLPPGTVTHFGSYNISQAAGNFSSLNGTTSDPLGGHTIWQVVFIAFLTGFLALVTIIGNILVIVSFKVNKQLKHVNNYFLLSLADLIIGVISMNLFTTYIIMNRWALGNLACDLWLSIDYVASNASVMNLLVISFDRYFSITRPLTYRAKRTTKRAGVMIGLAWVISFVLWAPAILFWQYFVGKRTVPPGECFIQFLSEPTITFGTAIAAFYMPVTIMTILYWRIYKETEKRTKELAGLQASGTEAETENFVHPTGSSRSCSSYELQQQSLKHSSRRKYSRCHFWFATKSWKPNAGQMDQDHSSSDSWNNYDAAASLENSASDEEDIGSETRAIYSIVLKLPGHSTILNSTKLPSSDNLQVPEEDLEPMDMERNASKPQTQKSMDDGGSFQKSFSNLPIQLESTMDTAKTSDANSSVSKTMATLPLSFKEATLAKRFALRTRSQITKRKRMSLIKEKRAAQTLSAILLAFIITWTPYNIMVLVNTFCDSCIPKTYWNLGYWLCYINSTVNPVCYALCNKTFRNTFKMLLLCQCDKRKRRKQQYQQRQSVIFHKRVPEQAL
Procedure, shortened: (§2)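 Isolated guinea pig tissue contractions, measured against arecaidine propargyl ester control curves. Agonists: cumulative dose-response curve after a 30 min wash, responses as % of the control maximum. Antagonists: 60 min incubation, then a new agonist curve. Parallel time-control tissues were run. Values expressed as pD2 (-log ED50) with intrinsic activity, or as pKb (-log Kb).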

[3] = biological target: T2, Muscarinic acetylcholine receptor M4 (Homo sapiens) (UniProt P08173); assay: Antagonist affinity at muscarinic M4 receptor in guinea pig lung strips; assay type: functional; details: Cavia porcellus, target entry is the homologue from another species; procedure, shortened: as §2
T2 sequence (whole entry): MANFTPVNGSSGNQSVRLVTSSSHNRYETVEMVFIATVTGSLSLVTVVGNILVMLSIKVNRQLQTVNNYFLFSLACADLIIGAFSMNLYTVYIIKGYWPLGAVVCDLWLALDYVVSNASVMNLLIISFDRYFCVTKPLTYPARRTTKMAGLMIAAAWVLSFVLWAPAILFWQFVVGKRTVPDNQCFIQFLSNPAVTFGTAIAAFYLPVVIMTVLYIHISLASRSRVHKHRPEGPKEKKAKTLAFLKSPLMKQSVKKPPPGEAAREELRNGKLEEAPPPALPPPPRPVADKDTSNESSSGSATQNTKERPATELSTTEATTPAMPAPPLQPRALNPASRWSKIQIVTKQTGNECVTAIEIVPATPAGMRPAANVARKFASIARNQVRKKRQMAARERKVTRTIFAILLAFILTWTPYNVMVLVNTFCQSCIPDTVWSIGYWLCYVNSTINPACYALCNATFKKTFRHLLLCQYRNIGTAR

[4] = biological target: Muscarinic acetylcholine receptor M3 (Cavia porcellus) (UniProt Q8VH26); assay: Agonist potency at muscarinic M3 receptor in guinea pig ileum; assay type: functional, tissue-based; procedure, shortened: as §2
[5] = biological target: T1, Muscarinic acetylcholine receptor M2 (Homo sapiens); assay: Agonist potency at muscarinic M2 receptor in guinea pig atrium; assay type: functional, tissue-based; details: Cavia porcellus; Cardiac atrium; target entry is the homologue from another species; procedure, shortened: as §1
[6] = biological target: T3, Muscarinic acetylcholine receptor M1 (Homo sapiens) (UniProt P11229); assay: Antagonist affinity at muscarinic M1 receptor in rabbit vas deferens; assay type: functional, tissue-based; details: Oryctolagus cuniculus, target entry is the homologue from another species
T3 sequence (whole entry): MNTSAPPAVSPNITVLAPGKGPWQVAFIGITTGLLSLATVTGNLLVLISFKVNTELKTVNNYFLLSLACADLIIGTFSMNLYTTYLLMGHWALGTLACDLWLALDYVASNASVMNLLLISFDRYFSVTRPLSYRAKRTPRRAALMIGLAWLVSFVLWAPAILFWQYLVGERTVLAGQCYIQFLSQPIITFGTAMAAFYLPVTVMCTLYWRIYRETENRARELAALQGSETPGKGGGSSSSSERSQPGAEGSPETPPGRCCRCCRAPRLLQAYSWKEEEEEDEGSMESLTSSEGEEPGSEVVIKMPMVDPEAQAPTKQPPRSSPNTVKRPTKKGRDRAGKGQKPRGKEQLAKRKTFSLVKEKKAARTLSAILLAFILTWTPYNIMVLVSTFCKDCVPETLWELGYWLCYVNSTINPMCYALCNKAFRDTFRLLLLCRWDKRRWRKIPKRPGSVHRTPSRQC
Procedure, shortened: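 Field-stimulated (0.1 ms, 2 Hz, 10-15 V), contractions recorded isometrically after 1 h equilibration. Cumulative dose-response curves against p-Cl-McN-A-343 reference. Antagonists incubated 60 min before the repeat curve. Reported as pD2 (-log ED50) with intrinsic activity, or as pKb.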

[7] = biological target: T1, Muscarinic acetylcholine receptor M2 (Homo sapiens); assay: Efficacy of agonist at muscarinic M2 receptor in guinea pig atrium as ratio of Ka/ED50; assay type: functional, tissue-based; details: Cavia porcellus; Cardiac atrium; target entry is the homologue from another species
Procedure, shortened: (§3)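 Functional affinity constants (Ka) obtained in the atrium and ileum preparations. Full agonists: Furchgott-Bursztyn method. Partial agonists: Waud method, comparing their concentration-response curves with arecaidine propargyl ester, with equieffective concentrations read graphically. Ka was then related to ED50.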

[8] = biological target: Muscarinic acetylcholine receptor M3 (Cavia porcellus) (UniProt Q8VH26); assay: Efficacy of agonist at muscarinic M3 receptor in guinea pig ileum as ratio of Ka/ED50; assay type: functional, tissue-based; procedure, shortened: as §3
[9] = biological target: T4, Muscarinic acetylcholine receptor M1 (Homo sapiens, UniProt P11229); assay: Binding affinity to cloned human muscarinic M1 receptor expressed in CHO cells; assay type: cell-based; details: for Log Ki: cho
T4 sequence (P11229 whole entry): T3 sequence (whole entry)

[10] = biological target: Muscarinic acetylcholine receptor M3 (Homo sapiens, UniProt P20309); assay: Binding affinity to cloned human muscarinic M3 receptor expressed in CHO cells; assay type: cell-based; details: for Log Ki: cho
Chain of Muscarinic acetylcholine receptor M3 (P20309 whole entry): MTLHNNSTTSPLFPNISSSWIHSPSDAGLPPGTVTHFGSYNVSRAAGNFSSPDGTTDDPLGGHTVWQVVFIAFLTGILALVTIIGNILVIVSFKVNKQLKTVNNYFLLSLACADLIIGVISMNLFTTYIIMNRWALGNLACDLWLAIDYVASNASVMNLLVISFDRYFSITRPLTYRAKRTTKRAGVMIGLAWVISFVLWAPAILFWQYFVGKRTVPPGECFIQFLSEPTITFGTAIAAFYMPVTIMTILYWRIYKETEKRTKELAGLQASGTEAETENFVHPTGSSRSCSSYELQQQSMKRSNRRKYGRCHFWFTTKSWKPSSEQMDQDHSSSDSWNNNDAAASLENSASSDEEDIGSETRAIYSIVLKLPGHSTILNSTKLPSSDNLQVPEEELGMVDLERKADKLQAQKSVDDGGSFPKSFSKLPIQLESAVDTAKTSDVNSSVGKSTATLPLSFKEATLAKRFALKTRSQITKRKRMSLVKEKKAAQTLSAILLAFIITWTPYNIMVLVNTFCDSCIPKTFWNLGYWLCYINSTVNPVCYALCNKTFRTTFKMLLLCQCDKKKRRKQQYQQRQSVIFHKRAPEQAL

[11] = biological target: T5, Muscarinic acetylcholine receptor M2 (Homo sapiens, UniProt P08172); assay: Binding affinity to cloned human muscarinic M2 receptor expressed in CHO cells; assay type: cell-based
T5 sequence (P08172 whole entry): T1 sequence (whole entry)
Procedure, shortened: (§4)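 Membranes from CHO cells stably expressing human hm2, hm4 or hm5 receptors, at 70, 50 and 25 µg/mL protein respectively. 0.2 nM [3H]NMS displaced by unlabelled ligand for 120 min at room temperature, in 25 mM sodium phosphate with 5 mM MgCl2, pH 7.4. Rapid filtration, then scintillation counting. Mean of at least three experiments.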

[12] = biological target: T6, Muscarinic acetylcholine receptor M5 (Homo sapiens, UniProt P08912); assay: Binding affinity to cloned human muscarinic M5 receptor expressed in CHO cells; assay type: cell-based; procedure, shortened: as §4
T6 sequence (P08912 whole entry): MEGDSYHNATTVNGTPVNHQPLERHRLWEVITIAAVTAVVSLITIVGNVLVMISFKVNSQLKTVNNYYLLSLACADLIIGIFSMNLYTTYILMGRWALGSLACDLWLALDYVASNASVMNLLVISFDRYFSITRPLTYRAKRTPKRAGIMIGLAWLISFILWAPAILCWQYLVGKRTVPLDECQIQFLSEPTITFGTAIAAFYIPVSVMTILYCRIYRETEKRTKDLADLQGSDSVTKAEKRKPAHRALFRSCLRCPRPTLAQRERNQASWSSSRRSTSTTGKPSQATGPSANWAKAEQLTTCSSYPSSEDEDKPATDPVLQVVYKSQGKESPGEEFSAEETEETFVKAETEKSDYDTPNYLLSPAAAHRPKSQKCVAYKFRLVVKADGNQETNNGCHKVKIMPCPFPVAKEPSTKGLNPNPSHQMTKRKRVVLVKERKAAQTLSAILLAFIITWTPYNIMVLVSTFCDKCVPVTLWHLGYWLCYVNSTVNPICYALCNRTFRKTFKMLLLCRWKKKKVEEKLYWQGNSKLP

[13] = biological target: T7, Muscarinic acetylcholine receptor M4 (Homo sapiens, UniProt P08173); assay: Binding affinity to cloned human muscarinic M4 receptor expressed in CHO cells; assay type: cell-based; details: for Log Ki: cho; procedure, shortened: as §4
T7 sequence (P08173 whole entry): T2 sequence (whole entry)

`C[C@H]1O[C@@H]([C@@H]2CCC[N+]2(C)C)C[S@@+]1[O-]` (stereo in doubt; (+)-7) showed a pKb [1] of under 5, a pKb [2] of under 5 and a pKb [3] of under 5. It also gave an Activity [4] of 0, an Activity [5] of 0 and a pKb [6] of under 5.

Molecule `C[C@H]1O[C@@H](C[N+](C)(C)C)C[S+]1[O-]` (single isomer, unassigned; (-)) has a Ratio [7] of 28, a -logKa [4] of 5.38 and a pD2 [4] of 6.95. The Ratio [8] was 37, the -logKa [5] was 5.22 and the pD2 [5] was 6.66.

`C[C@@H]1O[C@H]([C@H]2CCCN2C)C[S@+]1[O-]` gave a Ki [9] of over 100 µM, a Ki [10] of over 100 µM and a Ki [11] of over 100 µM. It also gave a Ki [12] of over 100 µM and a Ki [13] of over 100 µM.

With `C[C@@H]1O[C@H]([C@@H]2CCCN2C)C[S@+]1[O-]` the pKb [1] was under 5, the pKb [2] was under 5 and the pKb [3] was under 5. For the same molecule, the Activity [4] was 0, the Ki [9] was over 100 µM and the Ki [10] was over 100 µM. For the same molecule, the Ki [11] was 89.1 µM, the Ki [12] was over 100 µM and the Activity [5] was 0. It also gave a Ki [13] of over 100 µM and a pKb [6] of under 5.

With `C[C@H]1O[C@@H]([C@@H]2CCC[N+]2(C)C)C[S@@+]1[O-].[I-]` (stereo in doubt; (+)-7) the “Log Ki” value [9] was under -4, the “Log Ki” value [10] was under -4 and the Ki [11] was 81.3 µM. The Ki [12] was 57.5 µM and the “Log Ki” value [13] was under -4.

Work on `C[C@@H]1O[C@H]([C@H]2CCC[N+]2(C)C)C[S@+]1[O-]` yielded a Ki [9] of over 100 µM, a Ki [10] of over 100 µM and a Ki [11] of over 100 µM. It also gave a Ki [12] of over 100 µM and a Ki [13] of over 100 µM.

With `C[C@H]1O[C@@H]([C@@H]2CCC[N+]2(C)C)C[S@@+]1[O-].[I-]` (stereo in doubt; (-)-8) the “Log Ki” value [9] was under -4, the “Log Ki” value [10] was under -4 and the Ki [11] was over 100 µM. For the same molecule, the Ki [12] was over 100 µM and the “Log Ki” value [13] was under -4.

Molecule `C[C@H]1O[C@@H]([C@@H]2CCCN2C)C[S@+]1[O-]` has a pKb [1] of under 5, a pKb [2] of under 5 and a pKb [3] of under 5. For the same molecule, the Activity [4] was 0, the Ki [9] was over 100 µM and the Ki [10] was over 100 µM. The Ki [11] was 87.1 µM, the Ki [12] was over 100 µM and the Activity [5] was 0. For the same molecule, the Ki [13] was over 100 µM and the pKb [6] was under 5.

Molecule `C[C@H]1O[C@@H]([C@@H]2CCCN2C)C[S@@+]1[O-]` has a Ki [9] of over 100 µM, a Ki [10] of over 100 µM and a Ki [11] of over 100 µM. The Ki [12] was over 100 µM and the Ki [13] was over 100 µM.

With `C[C@H]1O[C@@H]([C@@H]2CCC[N+]2(C)C)C[S@@+]1[O-]` (stereo in doubt; (-)-8) the pKb [1] was under 5, the pKb [2] was under 5 and the pKb [3] was under 5. It also gave an Activity [4] of 0, an Activity [5] of 0 and a pKb [6] of under 5.
